Screening data: PubChem, Sanford-Burnham Center for Chemical Genomics
Only some compounds are listed: those with a hit (about 1.5% of all), similar ones and a draw of the others.
aDG glyco up: alpha-DG glycosylation activation; Pro5-aDG cells, alpha-DG glycosylation AlphaScreen (IIH6); 0% Pro5, 100% B10-LARGE cell signal; activation, % at 10 µM; actives 0.22% (n = 360,000); AID 624168;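 active = activation of at least 8% versus controls, or a plate z-score of at least 8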;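 also: Pro5 are CHO cells carrying HIG-tagged alpha-DG that lacks glycosylation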
HNF4A DNA FP: change in binding of human HNF4 alpha to DNA; P41235; HNF4a-FITC DNA binding, fluorescence polarization, 1 h; activity change, % at 10 µM; actives 0.3% (n = 360,000); AID 1224865; in the data active = activity change above about 30%, passing the limit was not always enough
NR1D1 modulator: Rev-erb alpha (human) modulation; P20393; Rev-erbα–FITC-DNA binding, fluorescence polarization, 90 min; activity, % at 10 µM; actives 0.79% (n = 370,000); AID 1259318;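 active = activity above about 14%, limit read from the data; passing the limit was not always enough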;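 also: 0% = DMSO wells with 35 nM protein and 100% = DMSO wells with 750 nM protein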
Target sequence (P20393 whole entry, looked up): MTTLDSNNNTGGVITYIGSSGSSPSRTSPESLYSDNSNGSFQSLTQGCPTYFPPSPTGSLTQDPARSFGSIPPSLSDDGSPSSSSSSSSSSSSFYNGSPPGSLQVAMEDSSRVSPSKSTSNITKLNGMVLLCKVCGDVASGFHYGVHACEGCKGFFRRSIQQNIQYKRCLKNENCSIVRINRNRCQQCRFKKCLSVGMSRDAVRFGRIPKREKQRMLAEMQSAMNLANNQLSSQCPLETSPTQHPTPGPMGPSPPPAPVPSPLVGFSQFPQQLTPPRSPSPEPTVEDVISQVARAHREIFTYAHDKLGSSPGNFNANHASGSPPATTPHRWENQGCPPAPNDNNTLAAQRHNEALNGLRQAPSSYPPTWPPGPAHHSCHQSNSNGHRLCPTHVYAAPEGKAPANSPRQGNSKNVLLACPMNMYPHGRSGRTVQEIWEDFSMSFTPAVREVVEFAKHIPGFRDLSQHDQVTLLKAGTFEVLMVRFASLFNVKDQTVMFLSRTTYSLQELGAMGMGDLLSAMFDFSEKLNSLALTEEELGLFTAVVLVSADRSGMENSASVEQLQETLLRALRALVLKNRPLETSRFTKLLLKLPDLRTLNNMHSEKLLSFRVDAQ
CSN inh: inhibitors of human CSN-mediated cullin deneddylation; Q92905; Purified CSN, SCF-Nedd8-OG deneddylation, fluorescence polarization; inhibition, % at 12.5 µM; actives 0.38% (n = 360,000); AID 651999;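 active = pattern-corrected inhibition above about 35%, with an unprinted fluorescence ratio check between 0.5 and 1.5, limit read from the data, passing the limit was not always enough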;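 also: 0% = enzyme with substrate and 100% = substrate without enzyme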
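Test system: Human Csn5 produced in HEK293T cells | Compound: 12.5 µM single point | Times: 90 min, room temperature | Signal: Fluorescence polarization readout | Read-out basis: % inhibition of substrate cleavage by Csn5 | Controls: no-enzyme wells high, enzyme-with-substrate wells low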
Rev-erbA confirm: Rev-erb alpha (human) modulation, hit confirmation. activation, % at 25 µM. shares compounds with NR1D1 modulator. actives 61% (n = 3,000). Rev-erb alpha FITC-DNA binding, fluorescence polarization, 90 min. AID 1259319;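 active = activation at or above a set limit, or at least 3 SD above the negative control mean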;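 also: 0% = 35 nM protein with DMSO and 100% = 750 nM protein high control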
RORg counter: affects RORgamma DNA binding in a Rev-erb alpha counter-screen; purified RORgamma protein-FITC-DNA binding, fluorescence polarization; actives 8% (n = 910); AID 1259320; shares compounds with NR1D1 modulator; IC50, µM;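 active = Compounds whose fitted half-maximal concentration for disrupting protein-DNA binding is below 10 micromolar; the record names Rev-erb in its text, so the target is in doubt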
Starred values were filed as active, the others as inactive; i = inactive; . = no result shown.

SMILES	aDG glyco up	HNF4A DNA FP	NR1D1 modulator	CSN inh	Rev-erbA confirm	others
COc1ccc2c(c1)c(=O)oc1c(C)c(OCC(=O)N3CCc4ccccc4C3)ccc12	0	-9	20*	36*	-10
COc1cc(C(C)=O)ccc1OCC(=O)NC(=O)Nc1ccc(C)cc1C	0	-2	28*	4	-6
COc1ccc(/C=C(/C(=O)c2ccc(Cl)cc2Cl)n2cncn2)cc1	0	-2	-1	4	.
COC(=O)c1ccc(CSc2ncnc3c2oc2ccccc23)o1	0	1	147*	0	144*	RORg counter=>40
CCOC(=O)c1oc2ccccc2c1NC(=O)COc1cccc(OC)c1	0	3	23*	-5	4
CC(OC(=O)c1cc(Br)ccc1O)C(=O)NCc1ccc2c(c1)OCO2 (stereo not drawn)	0	1	35*	7	23*
COC(=O)[C@]12C[C@H](CC(=O)NCc3cccc(C(F)(F)F)c3)C(=O)N(Cc3ccco3)C1=C[C@H](C1CCCC1)O[C@@H]2C	.	.	-2	.	.
CC(C1=CCCCC1)c1cnn(C)c1 (stereo not drawn)	.	.	7	.	.
O=c1[nH]nc(-c2ccc([N+](=O)[O-])o2)c(=O)[nH]1	0	-1	-6	5	.
C[N+]1(C)CCN(CC(O)(c2ccccc2)C2CCCCC2)CC1 (stereo not drawn)	.	.	3	.	.
Cc1cc(NC(=O)CSc2nc(C(C)(C)C)nc3ccccc23)no1	0	-4	36*	6	13
CC(=O)Nc1ccc(-c2cc(-c3ccc(NC(C)=O)cc3)nc(-c3ccccc3)n2)cc1	0	5	41*	-1	24*
Cc1occc1-c1nnc(SCC(=O)Nc2ccccn2)n1-c1ccccc1	.	.	0	.	.
CC(=O)CSc1ncnc2sc3c(c12)CCCC3	0	1	-5	0	.
Cn1c(SCC(=O)Nc2ccccc2F)nnc1-c1cc2ccccc2o1	0	1	26*	-4	16
COC(=O)C[C@@H]1CC[C@@H]2[C@H](COc3ccc(NC(=O)c4ccc(F)c(F)c4)cc3C(=O)N2C)O1	.	.	3	.	.
Cc1c(C(C)(C)C)sc(=NC(=O)c2ccccc2O)n1C	1	-2	21*	2	-10
CC(=O)OCC(=O)[C@@]1(OC(C)=O)[C@@H](C)CC2C3C[C@H](F)C4=CC(=O)C=C[C@]4(C)[C@@]3(F)[C@@H](O)C[C@@]21C (stereo partly drawn)	.	.	-4	.	.
CCOc1ccc(CNC(=O)CS(=O)(=O)Cc2nc(-c3ccc(OC)cc3)oc2C)cc1	0	-1	26*	8	8
c1nc(NCC2CCOC2)c2cc(-c3ccc4c(c3)OCO4)ccc2n1 (stereo not drawn)	.	.	1	.	.
Cc1nc(SCc2nc3ccccc3[nH]2)c2oc3cc(Br)ccc3c2n1	1	15	46*	23	53*	RORg counter=>40
COc1cc(NC(=O)c2ccc(-c3ccc(F)c(F)c3)c3ccoc23)cc(OC)c1OC	0	4	18*	-3	-1
CCOC(=O)C1CCN(C(=O)C(Cc2ccc3c(c2)OCO3)NC(C)=O)CC1 (stereo not drawn)	.	.	3	.	.
COc1cc(/C=C2\SC(=S)N(NS(=O)(=O)c3ccccc3)C2=O)ccc1O	0	30	10	31	.
O=C(CSc1ncnc2c1oc1ccccc12)Nc1nc2ccccc2s1	0	-2	5	3	.
SMILES	aDG glyco up	HNF4A DNA FP	NR1D1 modulator	CSN inh	Rev-erbA confirm	others
CCOC(=O)c1sc(NC(=O)CN2C(=O)NC3(CC(C)CC(C)(C)C3)C2=O)c(C(=O)OCC)c1C (stereo not drawn)	0	1	2	-4	.
CCOc1cc2[nH]c(=S)n(CCC(=O)N3CCc4ccccc4C3)c(=O)c2cc1OCC	0	-2	59*	-6	62*	RORg counter=>40
Cc1ccc(N(Cc2cc3ccc(C)cc3[nH]c2=O)S(=O)(=O)c2ccccc2)c(C)c1	0	0	15*	2	9
O=C(OC12CCCN(C1)/C(=C/c1cccc(Cl)c1)C2)c1ccno1 (stereo not drawn)	.	.	-3	.	.
CC(=O)c1ccc(N2CCN(C(=S)Nc3cccc(F)c3)CC2)cc1	0	0	29*	2	18*
COc1ccc2nc(C(F)(F)C(F)(F)F)c(C#N)c(N)c2c1	0	-2	46*	3	28*
COc1cc(C=Cc2nnc3c4ccccc4cnn23)cc(OC)c1OC	0	-2	50*	7	36*	RORg counter=>40
COCCNc1nc2sc3c(c2c(=O)n1Cc1ccco1)CCCCC3	.	.	49*	.	23*
COc1ccccc1N/C(N)=N/c1nc(CSc2ccc(C)cc2)cc(=O)[nH]1	1	-2	31*	16	34*	RORg counter=>40
CCn1ncc(Br)c1C(=O)Nc1cc(C(=O)OC)ccc1C(=O)OC	0	5	45*	-1	24*
Cc1cccc(NC(=O)c2cc3c(n(-c4ccccc4)c2=O)CCCC3=O)n1	0	-1	1	2	.
CCC(=O)Oc1ccc2c(c1)CCC1C2CC[C@@]2(C)C1CC[C@@H]2OC(=O)CC (stereo partly drawn)	.	.	-3	.	.
COC(=O)c1sc2nc(SCc3ccccc3C)n(N)c(=O)c2c1C	0	1	107*	0	12
COC(=O)C1CN(Cc2ccc(F)cc2)CCS(=O)(=O)N1Cc1cn(Cc2ccc(Cl)cc2)nn1 (stereo not drawn)	.	.	1	.	.
O=C(c1cc2cc(Br)ccc2[nH]1)N1CCc2ccccc21	0	3	49*	-1	54*	RORg counter=>40
O=C(CSc1nc(-c2ccccc2)nc2ccc(F)cc12)Nc1cccc(C(=O)O)c1	0	-4	6	0	.
CCc1cc2c(C)ccc(C)c2nc1SCC(=O)Nc1cc(C)on1	0	2	24*	-2	8
O=[N+]([O-])c1ccc(Oc2cccc(F)c2)c2ccncc12	0	-1	14*	-1	9
C=CCN1C(=O)[C@@H](CC(=O)NCc2cccc3ccccc23)[C@]2(C(=O)OC)CCCCC=C12	.	.	-1	.	.
N#C/C(=C\c1ccc(N2CCCCC2)o1)C(=O)Nc1cccc(Br)c1	0	133	8	109	.
Cn1nnnc1SCC1=C(C(=O)O)N2C(=O)[C@H](NC(=O)C(OC=O)c3ccccc3)C2SC1 (stereo partly drawn)	.	.	-7	.	.
CCOC(=O)C1Nc2ccc(C(F)(F)F)cc2C2c3ccccc3CC12 (stereo not drawn)	0	1	36*	-1	14
Cc1cc(C)nc(N2CCN(C(=O)CSc3nc4ccccc4nc3N3CC(C)OC(C)C3)CC2)n1 (stereo not drawn)	.	.	3	.	.
N#Cc1cc2cc3c(cc2nc1Cl)OCCO3	0	18	27*	61*	22*
CC(=O)Nc1ccc(NC(=O)CSc2nnc(-c3cc4ccccc4o3)n2C)cc1	0	0	3	1	.
Cc1n[nH]c(=S)n(NC(=O)CC(=O)Nn2c(=S)[nH]nc(C)c2=O)c1=O	0	0	16*	-6	5
